Data set [1] has as its target Nuclear receptor subfamily 1 group I member 3 (Mus musculus, UniProt O35627, H213A). Nature of the data set: Effect on nuclear co-repressor receptor binding to mouse CAR H213A mutant […] at 10 uM by yeast two-hybrid assay. The class given is cell-based. Conditions: read-out: Activity. The gist of the method: (§1)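 Yeast two-hybrid: yeast expressing wild-type or mutant mouse CAR LBD plus SRC-1 or NCoR, selected on SD medium lacking Leu and Trp. Pooled colonies treated with DMSO or test chemical for 3.5 h. β-Galactosidase normalized to cell density. SRC-1 reference: wild-type + DMSO = 100. NCoR reference: 10 µM androstenol = 100. Mean ± SD, two independent determinations, each in triplicate.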

Data set [2] concerns the target T1, Nuclear receptor subfamily 1 group I member 3 (Mus musculus, UniProt O35627, T350A). Put plainly: Activation of mouse CAR T350A mutant expressed in HEK293 cells at 10 uM by mammalian one-hybrid assay. The class given is cell-based. Conditions: hek293, 10 µM. The gist of the method: (§2)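 GAL4 DBD fused to mouse CAR LBD (residues 118-358), wild type or point mutant, cotransfected with UASx4-tk-luc reporter and pCMVβ into HEK293 cells. Cells cultured with DMSO (0.1% v/v) or compound (final 1, 2 or 10 µM). Lysed 24 h post-transfection. Luciferase normalized to β-galactosidase, expressed relative to empty GAL4 vector (=1.0). Mean ± SD, three independent experiments.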

Data set [3] addresses Nuclear receptor subfamily 1 group I member 3 (Mus musculus, UniProt O35627, I252L). As to conditions: HEK293, mouse.
The target in data set [4] is Nuclear receptor subfamily 1 group I member 3 (Mus musculus, UniProt O35627, L253F). Nature of the data set: Decrease in mouse CAR L253F mutant activation expressed in HEK293 cells at 2 uM by mammalian one-hybrid assay. The class given is cell-based. Conditions: read-out: Activity. The gist of the method:
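GAL4-DBD fused to mouse CAR LBD (residues 118-358), wild-type or point mutant, cotransfected with UASx4-tk-luc reporter and pCMVβ into HEK293 cells. Cells were exposed to final 1 µM, 2 µM or 10 µM test chemical, or 0.1% v/v DMSO, for 24 h after transfection. Luciferase was normalized to β-galactosidase and set against empty GAL4 vector (=1.0). Mean ± standard deviation, three independent experiments.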

Data set [5] addresses Nuclear receptor subfamily 1 group I member 3 (Mus musculus, UniProt O35627, L212A). Nature of the data set: Decrease in nuclear co-repressor receptor binding to mouse CAR L212A mutant […] at 2 uM by yeast two-hybrid assay. The class given is cell-based. As to conditions: read-out: Activity. In a few lines: as §1
For data set [6], the target named is T2, Nuclear receptor subfamily 1 group I member 3 (Mus musculus, UniProt O35627, S251L). Nature of the data set: Decrease in mouse CAR S251L mutant activation expressed in HEK293 cells at 1 uM by mammalian one-hybrid assay. The class given is cell-based. Conditions: read-out: Activity. The gist of the method:
as §2

The target of data set [7] is T2, Nuclear receptor subfamily 1 group I member 3. Nature of the data set: Effect on steroid receptor co-activator 1 binding to mouse CAR S251L mutant […] at 1 uM by yeast two-hybrid assay. The class given is cell-based. Conditions: read-out: Activity. The gist of the method: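 Yeast two-hybrid assay. Yeast co-expressing wild-type or mutant mouse CAR LBD and the SRC-1 partner were selected on SD plates lacking leucine and tryptophan. Random colonies were pooled and amplified, then treated with DMSO or test chemical for 3.5 h. β-galactosidase activity was normalized to cell density and set relative to wild-type mCAR + SRC-1 with DMSO (=100). Mean ± standard deviation of two determinations, each in triplicate.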

For data set [8], the target named is Nuclear receptor subfamily 1 group I member 3 (Mus musculus, UniProt O35627, F171A). Put plainly: Effect on nuclear co-repressor receptor binding to mouse CAR F171A mutant […] at 1 uM by yeast two-hybrid assay. The class given is cell-based. In a few lines:
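Yeast expressing wild-type or mutant mouse CAR LBD plus NCoR, selected on SD plates lacking leucine and tryptophan. Pooled colonies treated with DMSO or compound for 3.5 h. β-Galactosidase activity normalized to cell density. Reference is 10 µM androstenol (=100). Mean ± SD of two independent determinations, each in triplicate.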

In data set [9] the target is T1, Nuclear receptor subfamily 1 group I member 3. Put plainly: Decrease in steroid receptor coactivator 1 binding to mouse CAR T350A mutant […] at 1 uM by yeast two-hybrid assay. The class given is cell-based. As to conditions: read-out: Activity. The gist of the method:
(§3)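 Yeast expressing wild-type or mutant mouse CAR LBD plus SRC-1, selected on SD plates lacking leucine and tryptophan. Pooled colonies treated with DMSO or compound for 3.5 h. β-Galactosidase activity normalized to cell density. Reference is wild-type CAR + SRC-1 with DMSO (=100). Mean ± SD of two independent determinations, each in triplicate.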

Data set [10] addresses Nuclear receptor subfamily 1 group I member 3 (Mus musculus, UniProt O35627, F171L). Put plainly: Effect on steroid receptor co-activator 1 binding to mouse CAR F171L mutant […] at 1 uM by yeast two-hybrid assay. Conditions: read-out: Activity. The class given is cell-based. The gist of the method: as §3

T1 sequence (O35627 whole entry T350A, the tested form may be a part): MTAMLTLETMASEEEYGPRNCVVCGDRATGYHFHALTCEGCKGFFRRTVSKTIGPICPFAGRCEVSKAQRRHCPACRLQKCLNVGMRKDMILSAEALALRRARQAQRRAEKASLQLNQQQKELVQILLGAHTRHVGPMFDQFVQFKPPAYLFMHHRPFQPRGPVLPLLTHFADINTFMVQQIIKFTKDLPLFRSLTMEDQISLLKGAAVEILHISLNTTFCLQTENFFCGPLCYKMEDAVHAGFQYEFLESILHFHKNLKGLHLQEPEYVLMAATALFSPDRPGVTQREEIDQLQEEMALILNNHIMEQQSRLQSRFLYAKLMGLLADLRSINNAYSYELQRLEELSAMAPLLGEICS
T2 sequence (O35627 whole entry S251L): as the sequence (O35627 whole entry T350A, the tested form may be a part) above, with S251L, A350T counted along it
Chain of Nuclear receptor subfamily 1 group I member 3 (Mus musculus, UniProt O35627, H213A) (O35627 whole entry H213A, the tested form may be a part): as the sequence (O35627 whole entry T350A, the tested form may be a part) above, with H213A, A350T counted along it
Chain of Nuclear receptor subfamily 1 group I member 3 (Mus musculus, UniProt O35627, L253F) (O35627 whole entry L253F, the tested form may be a part): as the sequence (O35627 whole entry T350A, the tested form may be a part) above, with L253F, A350T counted along it
Chain of Nuclear receptor subfamily 1 group I member 3 (Mus musculus, UniProt O35627, L212A) (O35627 whole entry L212A): as the sequence (O35627 whole entry T350A, the tested form may be a part) above, with L212A, A350T counted along it
Chain of Nuclear receptor subfamily 1 group I member 3 (Mus musculus, UniProt O35627, F171L) (O35627 whole entry F171L): as the sequence (O35627 whole entry T350A, the tested form may be a part) above, with F171L, A350T counted along it
Chain of Nuclear receptor subfamily 1 group I member 3 (Mus musculus, UniProt O35627, F171A) (O35627 whole entry F171A, the tested form may be a part): as the sequence (O35627 whole entry T350A, the tested form may be a part) above, with F171A, A350T counted along it
Chain of Nuclear receptor subfamily 1 group I member 3 (Mus musculus, UniProt O35627, I252L) (O35627 whole entry I252L): as the sequence (O35627 whole entry T350A, the tested form may be a part) above, with I252L, A350T counted along it

As to `COc1ccccc1CC(CC(=O)Cc1ccccc1)OC` (stereo not given), the activity at 10 µM in data set [1] was below 50%.
In data set [2], `C[C@]12CC[C@@H](O)C[C@@H]1CC[C@@H]1[C@@H]2CC[C@]2(C)C=CC[C@@H]12` [ANDROSTENOL] returned an Activity below 50%. The same compound registered an activity at 10 µM in data set [3] below 50%.
Turning to `Clc1ccccc1C(c1ccccc1)(c1ccccc1)n1ccnc1` [CLOTRIMAZOLE], the figures for the inhibition at 2 µM in data set [4] and in data set [5] were 50% and at least 50%, respectively.
For `Clc1cnc(Oc2ccc(Oc3ncc(Cl)cc3Cl)cc2)c(Cl)c1`, the inhibition at 1 µM in [6] is below 50%; in data set [9], at least 50%. The activity at 1 µM in [7] and in [10] was below 50% in each case. The compound further showed an Activity in [8] below 50%.

Source of the values: ChEMBL document CHEMBL1152300, “Ligand specificity of constitutive androstane receptor as probed by induced-fit docking and mutagenesis” (J Med Chem, 2008).
